Most compounds without a hit are left out; they make up all but 4.1% or so of the library.
hERG rescue – hERG (human) protection from proarrhythmic block | hit rate 0.51% among 310,000 | AID 1511 | Q12809 | activation (rescue from dofetilide block), less the hit threshold, % at 10 µM | CHO-hERG, FluxOR thallium flux, dofetilide IC70 present;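 active means activation above the mean of controls blocked by dofetilide plus 5 SD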;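 further: thallium influx through hERG after potassium depolarization seen as dye fluorescence rise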
KCC2 mod – modulates chloride dependent transport by human KCC2; KCC2 cells, thallium flux FluoZin-2 fluorescence; B-score of Tl+ flux slope (higher = more flux/activation; lower = inhibition) at 10 µM; hit rate 2.2% among 190,000; AID 1456;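 active means thallium flux slope and its plate-corrected score both differing from the plate sample mean at a set confidence after two filtering rounds, in either direction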;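 further: slope of fluorescence scaled to starting intensity during 10 to 20 s after thallium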
KCNK3 inh – human KCNK3 channel inhibition, primary screen. O14649. CHO-KCNK3 thallium flux, FluxOR fluorescence; active compounds read low. B-score at 10 µM. hit rate 0.84% among 340,000;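 active means B-score under library mean minus 4 SD, starting fluorescence ratio at most library mean plus 5 SD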;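 further: more negative B-score means stronger inhibition of thallium flux through KCNK3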
Target sequence (O14649 whole entry, looked up): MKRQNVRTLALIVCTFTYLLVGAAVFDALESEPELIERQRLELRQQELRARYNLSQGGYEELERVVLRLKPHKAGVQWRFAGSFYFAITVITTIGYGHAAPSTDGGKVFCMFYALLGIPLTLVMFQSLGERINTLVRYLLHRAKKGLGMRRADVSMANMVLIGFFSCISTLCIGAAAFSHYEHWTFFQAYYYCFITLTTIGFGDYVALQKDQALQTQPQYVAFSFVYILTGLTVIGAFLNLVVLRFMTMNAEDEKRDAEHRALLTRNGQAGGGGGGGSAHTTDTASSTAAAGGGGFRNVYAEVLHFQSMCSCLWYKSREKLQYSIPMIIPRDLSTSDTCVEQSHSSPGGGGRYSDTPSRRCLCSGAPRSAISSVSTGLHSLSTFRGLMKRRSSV
KCNQ1 block – human KCNQ1 channel inhibition | B-score at 10 µM | CHO-K1 KCNQ1, FluxOR thallium flux fluorescence; active compounds read high | hit rate 1.3% among 310,000;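 active means compounds whose thallium flux B-score, printed positive for inhibition, exceeds three library SD while starting fluorescence stays within three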;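 further: channel opened by potassium depolarization with thallium stimulus after 20 min compound exposure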
KCNK9 block – human KCNK9 channel inhibition; Q9NPC2; HEK293 KCNK9, FluxOR thallium flux fluorescence; active compounds read low; B-score at 10 µM; hit rate 1.2% among 310,000;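 active means ratio B-score over 3 SD below the library mean, with starting fluorescence within 5 SD of its mean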;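 further: negative B-score means less thallium flux so channel inhibition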
Target sequence (Q9NPC2 whole entry, looked up): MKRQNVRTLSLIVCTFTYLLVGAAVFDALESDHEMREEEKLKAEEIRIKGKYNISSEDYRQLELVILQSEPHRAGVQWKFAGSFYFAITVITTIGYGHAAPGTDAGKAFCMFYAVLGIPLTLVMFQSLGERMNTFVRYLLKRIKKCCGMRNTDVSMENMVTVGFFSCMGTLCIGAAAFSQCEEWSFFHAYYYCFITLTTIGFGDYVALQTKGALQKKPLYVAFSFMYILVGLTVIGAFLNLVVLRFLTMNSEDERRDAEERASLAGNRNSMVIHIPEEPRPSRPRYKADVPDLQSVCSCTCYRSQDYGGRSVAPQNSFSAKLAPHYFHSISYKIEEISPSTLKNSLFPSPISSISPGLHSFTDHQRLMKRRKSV
KCNQ1 act – potentiates or activates the human KCNQ1 potassium channel. P51787. hit rate 0.35% among 310,000. B-score at 10 µM. CHO-K1 KCNQ1, thallium flux FluxOR fluorescence; active compounds read high;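 active means fluorescence ratio B-score, a plate-corrected score, at least three library SD, with initial intensity B-score within 5 SD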
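Medium – assay buffer, equal DMSO in all wells · Material – CHO-K1 cell line with stable KCNQ1 potassium channel expression · Signal – kinetic FluxOR thallium fluorescence, 10-s 1-Hz baseline, 110-s post-stimulus read · Compound – single concentration per compound, DMSO matched to controls · Schedule – 37 °C overnight plating, 90-min dark dye load, 20-min compound pretreatment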
KCC2 sec1 – KCC2 (human) modulation, secondary assay; shares compounds with KCC2 mod; HEK293-KCC2, thallium flux, FluoZin2 fluorescence; active compounds read high; normalised thallium flux (F/F0 slope) at 10 µM; hit rate 15% among 3,700;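 active means thallium flux slope above the same plate's solvent-only control mean plus 3 SD; inconclusive means the two replicate wells disagree; inactive means no significant difference from solvent-only control wells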
KCC2 bumet counter – thallium flux despite bumetanide block in KCC2 cells, secondary assay 3; shares compounds with KCC2 mod; HEK293-KCC2 + bumetanide/ouabain, thallium flux FluoZin2; active compounds read high; normalized thallium flux at 10 µM; hit rate 49% among 3,700;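 active means thallium entry rate above the same plate's blocked-transporter control wells by more than 3 SD; inconclusive means the two repeat wells disagree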;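 further: raw slope of fluorescence over initial fluorescence between 10 and 20 s after thallium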
KCC2 sec2 – KCC2 (human) modulation, second secondary assay; shares compounds with KCC2 mod; normalized thallium flux at 10 µM; hit rate 23% among 3,700; HEK293-KCC2, thallium flux FluoZin2 fluorescence; actives lie on both sides; F/F0 rise rate, 10–20 s post-thallium;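 active means thallium flux slope more than 3 SD above or below the plate's solvent-only control mean, mostly below; inconclusive means the two repeat wells disagreed; inactive means no significant shift from solvent-only controls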
HEK293 Tl flux – acts in parental HEK cells, KCC2 counter-screen; thallium flux rate (normalised fluorescence) at 10 µM; AID 1716; HEK293 parental cells, thallium flux FluoZin2, ouabain; baseline-ratio fluorescence slope, 10–20 s after thallium; shares compounds with KCC2 mod; hit rate 46% among 3,700;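 active means thallium flux rate significantly above the same plate's solvent-only control wells, beyond their mean plus 3 SD; inconclusive means the two replicate wells gave conflicting results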
KCC2 ouabain – modulates human KCC2 on retest with ouabain; shares compounds with KCC2 mod; HEK293-KCC2, thallium flux FluoZin2 fluorescence; bidirectional: low = inhibitor, high = activator; raw Tl+ flux slope (below DMSO = inhibition, above = activation) at 10 µM; hit rate 48% among 3,700;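 active means thallium flux slope beyond 3 SD from same-plate DMSO control mean in most replicates, usually higher, sometimes lower; inconclusive means repeat tests gave conflicting results; inactive means no significant difference from controls in most replicates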;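 further: slope of initial-normalized fluorescence between seconds 10 and 20 after thallium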
HEK293 Tl flux2 – counter-screen for KCC2 modulators: effect in parental HEK293 cells; shares compounds with KCC2 mod; thallium flux FluoZin-2 fluorescence slope; thallium flux slope at 10 µM; hit rate 33% among 3,700; AID 1718;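 active means thallium flux slope above the same plate's solvent-control mean plus 3 SD in both duplicate wells; inconclusive means duplicate wells that disagreed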;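 further: run without ouabain in cells lacking the KCC2 cotransporter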
Each line names hits and unclear results; the compound was inactive in the other large screens (follow-up assays come after a bar, where shown).

Cc1ccc(CN(C(=O)C(F)(F)F)C(C(=O)NC2CCCCC2)c2ccco2)cc1 (configuration not stated)	none
O=C(Nc1ccccc1)/C(=C\c1ccncc1)NC(=O)c1ccccc1	KCC2 mod 5.44 | KCC2 sec1 inactive | KCC2 bumet counter inactive | KCC2 sec2 inactive | HEK293 Tl flux inconclusive | KCC2 ouabain inactive | HEK293 Tl flux2 inactive
CCOC(=O)c1sc2ncnc(NCC(c3cccs3)N(C)C)c2c1C (configuration not stated)	hERG rescue 20, KCNQ1 act 55 (no result: KCC2 mod) | KCC2 sec1 0.041 | KCC2 bumet counter 0.17 | KCC2 sec2 0.046 | HEK293 Tl flux 0.093 | KCC2 ouabain 0.086 | HEK293 Tl flux2 0.035
N#CC(C#N)=C(Nc1ccc(F)cc1)SCc1cccc(F)c1	KCC2 mod -5.05 | KCC2 sec1 inactive | KCC2 bumet counter inconclusive | KCC2 sec2 0.0247 | HEK293 Tl flux inconclusive | KCC2 ouabain 0.014 | HEK293 Tl flux2 0.00905
CCc1cc(C(=O)N2CCCC(CNC(=O)c3ccc(-c4ccccc4)cc3)C2)no1 (configuration not stated)	none (no result: KCC2 mod) | KCC2 sec1 inactive | KCC2 bumet counter inactive | KCC2 sec2 0.0275 | HEK293 Tl flux inactive | KCC2 ouabain 0.0138 | HEK293 Tl flux2 inactive
O=C1Cc2ccccc2C(=O)N1CCc1ccccc1	none (no result: KCC2 mod) | KCC2 sec1 inactive | KCC2 bumet counter inactive | KCC2 sec2 inactive | HEK293 Tl flux inactive | KCC2 ouabain inactive | HEK293 Tl flux2 inactive
N#Cc1ccc(Oc2ccc(C#N)c(C#N)c2)cc1C#N	none (no result: hERG rescue, KCC2 mod, KCNQ1 block, KCNK9 block, KCNQ1 act)
O=C(Nc1cccc(-c2nnn(CC(=O)N3CCc4ccccc4C3)n2)c1)C1CCC1	none (no result: KCC2 mod) | KCC2 sec1 inactive | KCC2 bumet counter inactive | KCC2 sec2 inconclusive | HEK293 Tl flux inconclusive | KCC2 ouabain 0.014 | HEK293 Tl flux2 inactive
O=c1c2ccccc2nc(COc2ccccc2)n1/N=C/c1ccc(O)cc1O	none
COc1cccc(C(N)=O)c1OC(=O)Cc1ccccc1F	none (no result: KCC2 mod)
CSc1ncnc2[nH]ccc12	none (no result: hERG rescue, KCC2 mod, KCNQ1 block, KCNK9 block, KCNQ1 act)
CCC1=C/C(=C/c2sc3ccccc3[n+]2CC)CC(C)(C)C1	none
O=C(CSc1nnc(SCc2cccc3ccccc23)s1)N/N=C/c1c[nH]c2ccccc12	KCC2 mod -3.9 | KCC2 sec1 0.0057 | KCC2 bumet counter 0.014 | KCC2 sec2 0.024 | HEK293 Tl flux 0.0089 | KCC2 ouabain 0.024 | HEK293 Tl flux2 inconclusive
C=CCN(CC=C)C(=S)NC(=O)/C=C/c1ccccc1	KCC2 mod 8.85 | KCC2 sec1 inactive | KCC2 bumet counter 0.0231 | KCC2 sec2 inactive | HEK293 Tl flux 0.0204 | KCC2 ouabain 0.0288 | HEK293 Tl flux2 0.0205
Cc1ccc([N+](=O)[O-])c(C(=O)N/N=C/c2cccs2)c1	KCC2 mod 4.54 | KCC2 sec1 inactive | KCC2 bumet counter 0.0135 | KCC2 sec2 inactive | HEK293 Tl flux 0.0111 | KCC2 ouabain inactive | HEK293 Tl flux2 0.0138
COc1ccc(CNS(=O)(=O)c2ccc(F)c(C(=O)Nc3ccccc3OC)c2)cc1	none
S=c1[nH]nc(COc2cccc(Cl)c2)n1Cc1ccccc1	KCC2 mod 20.2 | KCC2 sec1 inactive | KCC2 bumet counter 0.0278 | KCC2 sec2 inactive | HEK293 Tl flux 0.0148 | KCC2 ouabain inconclusive | HEK293 Tl flux2 0.0118
O=C(CN1C(=O)C(=O)N(C2CCCC2)C1=O)NCCc1ccc(Cl)cc1Cl	none (no result: hERG rescue, KCC2 mod, KCNQ1 block, KCNK9 block, KCNQ1 act)
Cc1ccc(CNC(=O)C2CC(c3cccc([N+](=O)[O-])c3)=NO2)cc1 (configuration not stated)	none
COc1ccc(C(=O)Nc2ccccc2C(N)=O)cc1	none (no result: KCC2 mod)
COc1cccc(CNC(=O)c2cc(=O)[nH]c3ccc(S(=O)(=O)N4CCOCC4)cc23)c1	none (no result: hERG rescue, KCC2 mod, KCNQ1 block, KCNK9 block, KCNQ1 act)
COc1ccc(CC(=O)Nc2ccc(S(=O)(=O)Nc3nc(C)cc(C)n3)cc2)cc1	KCC2 mod -5.89 | KCC2 sec1 inactive | KCC2 bumet counter 0.009 | KCC2 sec2 inactive | HEK293 Tl flux inactive | KCC2 ouabain inactive | HEK293 Tl flux2 inactive
COC(=O)C1=C(C)N(c2cccc(OC)c2)C(=O)/C1=C\c1ccco1	KCNK9 block -7.3
O=C(Nc1nnc(-c2ccc3c(c2)CCCC3)o1)C1CCCCC1	none
CCCCN(C)CCC(=O)Nc1ccc2c(c1)CCC2	KCC2 mod 6.1 | KCC2 sec1 inactive | KCC2 bumet counter inconclusive | KCC2 sec2 inactive | HEK293 Tl flux inactive | KCC2 ouabain inactive | HEK293 Tl flux2 inactive
Cc1sc2ncnc(SCc3ccc(C(=O)O)cc3)c2c1C	none
Cc1ccc(S(=O)(=O)N2CCC(C(=O)NCc3ccccc3Cl)CC2)cc1	KCC2 mod -2.9 | KCC2 sec1 inactive | KCC2 bumet counter inactive | KCC2 sec2 inactive | HEK293 Tl flux inactive | KCC2 ouabain 0.015 | HEK293 Tl flux2 inactive
S=c1nc(-c2ccccc2)c(-c2ccccc2)n[nH]1	KCC2 mod 6.02 | KCC2 sec1 inactive | KCC2 bumet counter 0.0136 | KCC2 sec2 inactive | HEK293 Tl flux 0.0164 | KCC2 ouabain inconclusive | HEK293 Tl flux2 0.0204
O=C(O)c1ccc(Cl)c(S(=O)(=O)Nc2ccc(OCc3ccccc3)cc2)c1	none (no result: KCC2 mod)
Cc1ccc(/C=N\Nc2nc3ccc(Cl)cc3[nH]2)o1	KCC2 mod 4.76 | KCC2 sec1 inactive | KCC2 bumet counter inactive | KCC2 sec2 inactive | HEK293 Tl flux inconclusive | KCC2 ouabain inactive | HEK293 Tl flux2 inactive
CCCC(=O)Nc1nc(-c2ccc3c(c2)CCN3S(C)(=O)=O)cs1	KCC2 mod 6.22 | KCC2 sec1 inactive | KCC2 bumet counter inactive | KCC2 sec2 inactive | HEK293 Tl flux inconclusive | KCC2 ouabain inactive | HEK293 Tl flux2 inactive
Cc1c(Cl)cccc1NC(=S)NNc1ncc(C(F)(F)F)cc1Cl	KCC2 mod 5.5 | KCC2 sec1 inactive | KCC2 bumet counter 0.049 | KCC2 sec2 inconclusive | HEK293 Tl flux 0.018 | KCC2 ouabain 0.038 | HEK293 Tl flux2 0.021
CN1CCN(CCCNC(=O)c2ccc(Cn3c(=S)[nH]c4ccc(Br)cc4c3=O)cc2)CC1	none
CC#CC(=O)NCC1(N(C)Cc2ccccc2)Cc2ccccc2C1	none (no result: KCC2 mod)
Cc1ccc2nc(N/C(=N/S(=O)(=O)c3ccc(F)cc3)c3ccccc3)sc2c1	KCC2 mod 4.5 | KCC2 sec1 inactive | KCC2 bumet counter inactive | KCC2 sec2 inactive | HEK293 Tl flux inconclusive | KCC2 ouabain inactive | HEK293 Tl flux2 inconclusive

Compound activity: PubChem BioAssay, several laboratories
